High-throughput results from PubChem.
Hits are enriched below; roughly 2.6% of the tested compounds scored in any of these assays.
ARFGAP1 inhibitor: inhibitors of rat ARFGAP1 GAP activity, primary screen, biochemical, fluorescence polarization, GDP tracer. ADP-ribosylation factor GTPase-activating protein 1 (Rattus norvegicus), Q62848. Arfgap1-stimulated ARF1 GTP hydrolysis, GDP FP detection. inhibition, % at 16.5 µM. actives 0.26% (n = 360,000). AID 651572, 2012;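 active = inhibition above a per-plate limit, mean inhibition of low control wells plus 3 SD, cut at about 25% in these data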;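 also: 0% = DMSO wells with enzyme and 100% = wells lacking Arfgap1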
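material = rat Arfgap1 catalytic domain, aa 1-136 | also added = human ARF1(Δ1-17)-GTP substrate | compound dosing = one concentration, 16.5 µM, DMSO 1.26% | times = GTP hydrolysis reaction 2 h at 25 °C | measured by = FP, GDP Alexa 633 tracer displaced from anti-GDP antibody, 620/688 nm | evaluation = percent inhibition of Arfgap1-stimulated GTP hydrolysis | replication = single well per compound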
VIM-2 inh: VIM-2 metallo-beta-lactamase inhibitors, primary screen, biochemical, epi-absorbance readout, Pseudomonas aeruginosa enzyme. purified VIM-2, nitrocefin hydrolysis, epi-absorbance fluorescence. inhibition, % at 5.6 µM. actives 0.89% (n = 290,000). AID 1527, 2009;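 active = inhibition above the mean of all tested compounds plus 3 SD, cutoff set per screening run, cut at about 7.5% in these data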;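 also: red hydrolysis product quenches plate fluorescence so inhibitors raise well fluorescence; 0% = enzyme with DMSO and 100% = DMSO without enzyme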
Calb FLC: C. albicans growth inhibition with fluconazole, primary screen, CaCi-2 strain, Alamar Blue fluorescence; C. albicans CaCi-2 + fluconazole, 48 h; growth inhibition, % (no concentration beside the values); actives 0.57% (n = 300,000); AID 1979, 2009;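 active = growth inhibition above about 58% in most replicates, limit read from the data, passing the limit was not always enough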;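 also: all wells also contain fluconazole at 8 µg/ml as a sub-toxic cotreatment; 0% = median of DMSO wells and 100% = median of geldanamycin control wells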
ASAP1 inh: inhibitors of human ASAP1 ArfGAP activity, primary screen, biochemical, fluorescence polarization | Arf-GAP with SH3 domain, ANK repeat and PH domain-containing protein 1 (Homo sapiens), … | ASAP1-stimulated ARF1 GTP hydrolysis, GDP FP detection | inhibition, % at 16.5 µM | actives 0.19% (n = 360,000) | AID 624377, 2012; in the data active = inhibition above about 25%;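 also: 0% = vehicle with enzyme and substrate and 100% = no enzyme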
Target sequence (Q9ULH1 325-724 limits assumed): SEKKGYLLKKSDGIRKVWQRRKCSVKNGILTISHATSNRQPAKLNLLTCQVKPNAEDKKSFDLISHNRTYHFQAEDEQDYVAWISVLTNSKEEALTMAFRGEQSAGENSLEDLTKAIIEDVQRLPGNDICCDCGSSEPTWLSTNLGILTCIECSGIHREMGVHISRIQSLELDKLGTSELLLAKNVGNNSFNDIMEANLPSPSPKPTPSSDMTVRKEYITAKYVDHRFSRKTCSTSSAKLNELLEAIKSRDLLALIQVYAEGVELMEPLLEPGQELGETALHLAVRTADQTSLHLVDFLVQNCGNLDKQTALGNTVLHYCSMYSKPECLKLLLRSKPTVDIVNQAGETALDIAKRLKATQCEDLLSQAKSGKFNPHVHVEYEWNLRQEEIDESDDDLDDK
PHOSPHO1 inh: PubChem AID 1565; Phosphoethanolamine/phosphocholine phosphatase (Homo sapiens), Q8TCT1; recombinant PHOSPHO1, absorbance phosphatase assay; inhibition, % at 13.3 µM; actives 1.1% (n = 290,000); in the data active = inhibition above about 60%
Target sequence (Q8TCT1 whole entry, looked up): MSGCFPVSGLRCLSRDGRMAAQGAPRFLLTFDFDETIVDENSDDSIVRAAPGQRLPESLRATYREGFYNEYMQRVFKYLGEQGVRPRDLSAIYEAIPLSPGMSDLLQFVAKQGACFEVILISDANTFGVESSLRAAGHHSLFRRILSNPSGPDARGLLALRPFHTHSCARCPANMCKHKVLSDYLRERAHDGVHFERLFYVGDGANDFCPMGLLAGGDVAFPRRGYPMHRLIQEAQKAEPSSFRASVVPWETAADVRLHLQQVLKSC
IMP-1 inh: IMP-1 metallo-beta-lactamase inhibitors, primary screen, biochemical, epi-absorbance readout, Pseudomonas aeruginosa enzyme; actives 0.45% (n = 290,000); purified IMP-1, nitrocefin hydrolysis, epi-absorbance fluorescence; AID 1556, 2009; metallo-beta-lactamase IMP-1 (Pseudomonas aeruginosa); inhibition, % at 5.6 µM;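 active = inhibition above the mean plus 3 SD of all compounds in the same screening run, cut at about 4.5% in these data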;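 also: 0% = IMP-1 with DMSO and 100% = DMSO wells lacking enzyme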
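System: purified IMP-1; amount: IMP-1 0.2 nM before substrate addition; compound: single dose, 5.6 µM; times: 25 °C, 15 min preincubation, 25 min reaction; signal: Epi-absorbance via hydrolysed-nitrocefin quenching of white-plate fluorescence, 480/530 nm, EDTA stop; benchmarks: DMSO with and without IMP-1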
The depositor's hits bear a star; ? = inconclusive; · = no result shown.

SMILES | ARFGAP1 inhibitor | VIM-2 inh | Calb FLC | ASAP1 inh | PHOSPHO1 inh | IMP-1 inh
CCCCN1C(=O)C(CC(=O)NCCCCc2ccccc2)CC(C(=O)N2CCCCCC2)=C1C (configuration not stated) | 3 | · | · | 8 | · | ·
O=C(Nn1c(O)c(C=C2N=c3ccccc3=N2)sc1=S)c1cccc(Cl)c1 | -4 | -2 | 18 | -2 | 86* | -5
Cc1ccc(-n2ncc3c2ncn2c(C)nnc32)cc1C | 10 | 0 | · | 3 | 60* | -2
O=C(NNC(=S)NCc1ccco1)c1ccc(Cl)s1 | 0 | -2 | 6 | 0 | 103* | -3
NC(=S)N/N=C/c1ccc(-c2ccc(Cl)c(Cl)c2)o1 | -6 | -3 | 1 | -6 | 81* | -1
C[C@H]1COc2cccc(N3CCC[C@@H]3CO)c2S(=O)(=O)N1 | -1 | · | · | 3 | · | ·
COc1ccc(-c2nc3ccc(N4CCN(C)CC4)cc3c(=O)[nH]2)cc1 | 9 | 8.1* | 14 | 2 | 52 | -3
COC(=O)c1c(-c2cccnc2)csc1NC(=O)c1cc(C)on1 | 7 | 9.7* | 0 | 18 | 24 | -3
CCC(=O)N1CCC1(C)C(=O)Nc1cnc2ccccc2c1 (configuration not stated) | 6 | · | · | 10 | · | ·
COc1ccc2oc(C(=O)OCC(=O)N3CCCC(C)C3)c(C)c2c1 (configuration not stated) | 19 | · | -8 | 8 | · | ·
Cc1ccc(/C=[N+](\[O-])c2ccc(N(C)C)cc2)c2nsnc12 | -63 | -3 | 97* | -55 | 11 | -4
Cc1cc(O)cc(=O)n1-c1cc(F)c(F)c(F)c1 | -13 | · | · | -9 | · | ·
COc1ccc(C(=O)N/N=C(\C)c2ccc3c(c2)C2C=CCC2C(c2ccccc2)N3)cc1 (configuration not stated) | · | -4 | · | · | 3 | -1
NC(=S)Nc1ccc(S(=O)(=O)c2ccc(NC(N)=S)cc2)cc1 | 9 | -5 | -1 | -2 | 25 | 11*
CCSc1ncc(Cl)c(C(=O)Nc2ccc(S(N)(=O)=O)cc2)n1 | 1 | 8.6* | -1 | 6 | 20 | 0
CCN(Cc1ccccc1)C(c1cc2ccc(C)cc2[nH]c1=O)c1nnnn1CCOC (configuration not stated) | 12 | -2 | ? | 3 | 99* | -4
COc1ccc2c(c1)[C@@]1(OCCC=C[C@H]1C)C(=O)N2C/C=C(\C)CCC=C(C)C | -3 | · | · | -7 | · | ·
COc1ccc(C(=O)N/C(=C\c2ccco2)C(=O)NCCCn2ccnc2)cc1 | -1 | -3 | -5 | 3 | -1 | 0
CCOC(=O)C1CCN(C2=NC(=O)/C(=C/c3ccc(OC)c(OC)c3)S2)CC1 | 10 | -2 | -5 | -8 | 16 | -3
Cc1ccccc1-n1c(C)nnc1SCC(=O)NCC1CCCO1 (configuration not stated) | 5 | 0 | 52 | 2 | 67* | -3
CN(C)S(=O)(=O)Oc1cccc(C(=O)Nc2ccc(Cl)c(Cl)c2)c1 | 5 | -1 | 92* | 13 | -10 | -4
COc1ccc(N(CC(=O)N2CCN(c3ccccc3)CC2)S(=O)(=O)c2ccccc2)cc1 | -3 | · | · | 8 | · | ·
C[C@@H]1CN([C@H](C)CO)C(=O)CCCn2cc(nn2)CO[C@H]1CN(C)S(=O)(=O)c1cn(C)cn1 | -9 | · | · | 5 | · | ·
O=C(N[C@H](Cc1ccccc1)C(=O)NCc1ccco1)[C@H]1O[C@@H](n2ccc(=O)[nH]c2=O)[C@H](O)[C@@H]1O | -5 | · | · | -9 | · | ·
O=C(O)c1oc2ccccc2c1CSc1ccc(Cl)cc1 | -5 | 1 | 6 | -9 | 16 | -2
SMILES | ARFGAP1 inhibitor | VIM-2 inh | Calb FLC | ASAP1 inh | PHOSPHO1 inh | IMP-1 inh
CCCCCn1c(=O)[nH]c2cc(C(=O)NCCCN(C)Cc3ccccc3)ccc2c1=O | -7 | 1 | -4 | -1 | 24 | -2
COC(=O)C1=C(C)N(C)C(=NCc2ccccc2C(F)(F)F)NC1c1cccc(F)c1 (configuration not stated) | -6 | · | · | 1 | · | ·
CC(=O)N1c2ccc(S(=O)(=O)N(C)CC(=O)Nc3ccccc3C)cc2CC1C (configuration not stated) | -9 | -4 | -10 | 8 | 1 | 4.8*
Cc1ccc(NC(=S)C2=C(O)c3sccc3N(C)S2(=O)=O)cc1 | -4 | -5 | 8 | -4 | 76* | 0
Cn1c2ccc(F)cc2c2nc3ccccc3nc21 | 3 | 7.9* | 5 | -15 | 39 | -3
NC(c1csc(Nc2ccc(C(=O)NCCCO)cn2)n1)c1ccccc1Cl (configuration not stated) | -3 | · | · | 4 | · | ·
CCCc1nc2ccccc2c(C(=O)OC2CCOC2=O)c1CC (configuration not stated) | -17 | 1 | -1 | -12 | 66* | 1
COc1cc(/C=N/Nc2ccc(F)cc2F)cc(OC)c1OC | 0 | -1 | 126* | -3 | -7 | -3
COC(=O)C1=C(C)N(C)C(=NCC2CC2)NC1c1ccc(Cl)cc1 (configuration not stated) | 8 | · | · | 8 | · | ·
CCNc1nc(C)nc2c1oc1ccccc12 | 0 | 4 | -2 | -11 | -14 | -1
COc1ccccc1NC(=O)C1=C(C)NC(SCC(=O)c2ccc(C)cc2)=C(C#N)C1c1ccco1 (configuration not stated) | 4 | -3 | · | -13 | 56 | 4.5*
O=c1c2ccccc2nc(-c2ccc(Cl)cc2Cl)n1O | -16 | -2 | 84* | 8 | 20 | -1
C/C(=N\NC(=O)c1cccc(N/N=C(\C)c2ccco2)c1)c1ccco1 | 4 | 0 | -16 | 6 | 16 | -1
Cc1ncc(CO)c2c1Oc1nc(-c3ccccc3)nc(SCC(=O)N3CCCCC3)c1C2 | 1 | 5 | -9 | -6 | 44 | -1
CCOC(=O)C1=CCN(S(=O)(=O)c2ccc(Br)cc2)C1c1ccccc1 (configuration not stated) | -1 | · | · | 1 | · | ·
COc1cccc(-c2nnc(SCc3ccc(C#N)cc3)n2Cc2ccco2)c1 | -10 | 0 | -5 | 0 | 65* | -2
O=C(O)c1ccccc1COc1ccccc1Cl | 0 | -1 | 1 | -2 | 9 | 0
COc1ccc(OCCSc2nnc3sc4ccccc4n23)cc1 | 5 | -1 | -11 | -6 | 77* | -4
CCCc1c(C)nn(-c2ncccc2[N+](=O)[O-])c1C | -7 | -4 | -11 | -13 | 60* | -3
CC(C)N1CC(O)=C(c2nc3ccccc3c(=O)[nH]2)C1=N | 4 | 10* | 6 | 2 | -6 | -4
